According to ChEMBL document CHEMBL4130635, “2,4-Diaminoquinazolines as Dual Toll-like Receptor (TLR) 7/8 Modulators for the Treatment of Hepatitis B Virus” (J Med Chem, 2018):

Columns and labels:
[1] = molecular target: T1, Toll-like receptor 7 (Homo sapiens) (UniProt Q9NYK1); experiment: Agonist activity at human TLR7 expressed in HEK293 cells assessed as induction of receptor activation incubated for 6 hrs by NF-kappaB-luciferase reporter gene assay; format: cell-based
T1 sequence (whole entry): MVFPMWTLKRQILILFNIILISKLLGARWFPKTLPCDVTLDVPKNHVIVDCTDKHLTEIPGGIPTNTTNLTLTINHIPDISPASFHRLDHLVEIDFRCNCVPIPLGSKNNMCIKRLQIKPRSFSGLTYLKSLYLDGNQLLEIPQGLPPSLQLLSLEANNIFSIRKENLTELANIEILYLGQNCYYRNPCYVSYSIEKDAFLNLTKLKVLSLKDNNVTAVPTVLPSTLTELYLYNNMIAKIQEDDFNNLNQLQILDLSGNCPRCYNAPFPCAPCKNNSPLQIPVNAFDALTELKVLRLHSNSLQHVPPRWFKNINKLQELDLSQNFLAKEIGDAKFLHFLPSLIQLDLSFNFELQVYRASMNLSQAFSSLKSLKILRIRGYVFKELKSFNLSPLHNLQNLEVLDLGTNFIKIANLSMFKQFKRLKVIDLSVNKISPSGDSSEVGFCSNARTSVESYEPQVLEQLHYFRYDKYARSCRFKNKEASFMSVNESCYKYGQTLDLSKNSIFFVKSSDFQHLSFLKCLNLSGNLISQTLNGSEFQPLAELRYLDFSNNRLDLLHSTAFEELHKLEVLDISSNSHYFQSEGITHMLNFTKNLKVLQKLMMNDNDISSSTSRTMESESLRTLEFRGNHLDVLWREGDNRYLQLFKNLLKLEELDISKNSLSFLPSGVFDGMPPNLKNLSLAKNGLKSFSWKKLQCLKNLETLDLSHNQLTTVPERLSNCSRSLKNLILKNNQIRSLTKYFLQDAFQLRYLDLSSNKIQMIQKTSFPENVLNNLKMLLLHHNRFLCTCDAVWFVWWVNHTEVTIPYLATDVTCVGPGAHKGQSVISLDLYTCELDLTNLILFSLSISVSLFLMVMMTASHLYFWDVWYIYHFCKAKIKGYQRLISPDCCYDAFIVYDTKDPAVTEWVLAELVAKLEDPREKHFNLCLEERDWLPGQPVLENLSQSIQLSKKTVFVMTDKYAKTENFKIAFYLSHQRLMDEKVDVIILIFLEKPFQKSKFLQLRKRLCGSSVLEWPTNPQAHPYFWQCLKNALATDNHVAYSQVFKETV
Summary of the method: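 HEK cell-based assay using a wild-type TLR7 expression vector; a parallel TLR8 vector construct served for selectivity. Results are expressed as lowest effective concentration (LEC), averaged over independent experiments where determined two or more times. A separate HEK 293 cytotoxicity (TOX) assay gave CC50 alongside.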

[2] = Metabolic stability in mouse liver microsomes assessed as compound metabolized at 1 uM after 15 mins; format: ADME, microsome; conditions: read-out: Drug metabolism
Summary of the method: (§1)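 Mouse (M) or human (H) liver microsomes incubated with compound at 1 μM; percent metabolized after 15 min.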

[3] = Metabolic stability in human liver microsomes assessed as compound metabolized at 1 uM after 15 mins; format: ADME, microsome; conditions: read-out: Drug metabolism; summary of the method: as §1
[4] = molecular target: 5-hydroxytryptamine receptor 2A (Homo sapiens, UniProt P28223); experiment: Inhibition of 5-HT2A receptor (unknown origin)
Sequence of 5-hydroxytryptamine receptor 2A (P28223 whole entry): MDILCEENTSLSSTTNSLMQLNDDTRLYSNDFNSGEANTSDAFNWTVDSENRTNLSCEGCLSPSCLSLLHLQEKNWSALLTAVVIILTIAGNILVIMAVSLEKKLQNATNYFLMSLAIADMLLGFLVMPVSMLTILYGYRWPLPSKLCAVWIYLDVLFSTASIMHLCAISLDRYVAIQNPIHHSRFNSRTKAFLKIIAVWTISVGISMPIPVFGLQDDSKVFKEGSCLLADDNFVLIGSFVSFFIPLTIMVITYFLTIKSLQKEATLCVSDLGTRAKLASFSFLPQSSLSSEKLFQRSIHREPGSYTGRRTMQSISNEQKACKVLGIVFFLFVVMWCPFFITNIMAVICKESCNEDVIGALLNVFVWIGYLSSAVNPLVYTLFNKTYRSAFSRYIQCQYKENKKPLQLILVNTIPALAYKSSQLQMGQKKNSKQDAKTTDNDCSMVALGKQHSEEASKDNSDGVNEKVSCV

[5] = molecular target: T1, Toll-like receptor 7 (Homo sapiens); experiment: Agonist activity at TLR7 in human PBMC assessed as suppression of HCV replicon replication in human HuH7 luc/neo cells harboring RNA encoding bicistronic expression construct comprising wild type HCV type 1b NS3-NS5B regions exposed to conditioned media from compound treated PBMCs after 24 hrs by luciferase reporter gene assay; format: cell-based
Summary of the method: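 Human PBMCs were incubated with compound. Their medium was then transferred onto an HCV replicon system, so the antiviral read-out reflects interferon and cytokines the PBMCs induced. Values are reported as lowest effective concentration (LEC), averaged when determined in two or more independent experiments.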

D(1A) dopamine receptor = D(1A) dopamine receptor (Homo sapiens, UniProt P21728); experiment: Inhibition of dopamine D1 receptor (unknown origin)
Sequence of D(1A) dopamine receptor (P21728 whole entry): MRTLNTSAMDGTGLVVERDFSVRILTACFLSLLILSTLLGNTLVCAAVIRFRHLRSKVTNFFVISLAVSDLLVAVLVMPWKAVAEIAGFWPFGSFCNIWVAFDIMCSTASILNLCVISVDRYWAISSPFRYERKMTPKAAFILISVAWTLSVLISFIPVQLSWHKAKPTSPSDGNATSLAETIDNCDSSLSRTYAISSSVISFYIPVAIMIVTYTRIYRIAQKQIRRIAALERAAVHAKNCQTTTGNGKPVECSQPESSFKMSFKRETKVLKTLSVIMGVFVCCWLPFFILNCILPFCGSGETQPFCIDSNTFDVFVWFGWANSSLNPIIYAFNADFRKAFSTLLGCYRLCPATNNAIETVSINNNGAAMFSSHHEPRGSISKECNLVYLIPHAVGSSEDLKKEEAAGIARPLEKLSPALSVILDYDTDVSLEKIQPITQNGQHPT

[6] = molecular target: Voltage-gated inwardly rectifying potassium channel KCNH2 (Homo sapiens, UniProt Q12809); experiment: Inhibition of radioligand binding to human ERG expressed in HEK293 cell membranes by scintillation counting method
Sequence of Voltage-gated inwardly rectifying potassium channel KCNH2 (Q12809 whole entry): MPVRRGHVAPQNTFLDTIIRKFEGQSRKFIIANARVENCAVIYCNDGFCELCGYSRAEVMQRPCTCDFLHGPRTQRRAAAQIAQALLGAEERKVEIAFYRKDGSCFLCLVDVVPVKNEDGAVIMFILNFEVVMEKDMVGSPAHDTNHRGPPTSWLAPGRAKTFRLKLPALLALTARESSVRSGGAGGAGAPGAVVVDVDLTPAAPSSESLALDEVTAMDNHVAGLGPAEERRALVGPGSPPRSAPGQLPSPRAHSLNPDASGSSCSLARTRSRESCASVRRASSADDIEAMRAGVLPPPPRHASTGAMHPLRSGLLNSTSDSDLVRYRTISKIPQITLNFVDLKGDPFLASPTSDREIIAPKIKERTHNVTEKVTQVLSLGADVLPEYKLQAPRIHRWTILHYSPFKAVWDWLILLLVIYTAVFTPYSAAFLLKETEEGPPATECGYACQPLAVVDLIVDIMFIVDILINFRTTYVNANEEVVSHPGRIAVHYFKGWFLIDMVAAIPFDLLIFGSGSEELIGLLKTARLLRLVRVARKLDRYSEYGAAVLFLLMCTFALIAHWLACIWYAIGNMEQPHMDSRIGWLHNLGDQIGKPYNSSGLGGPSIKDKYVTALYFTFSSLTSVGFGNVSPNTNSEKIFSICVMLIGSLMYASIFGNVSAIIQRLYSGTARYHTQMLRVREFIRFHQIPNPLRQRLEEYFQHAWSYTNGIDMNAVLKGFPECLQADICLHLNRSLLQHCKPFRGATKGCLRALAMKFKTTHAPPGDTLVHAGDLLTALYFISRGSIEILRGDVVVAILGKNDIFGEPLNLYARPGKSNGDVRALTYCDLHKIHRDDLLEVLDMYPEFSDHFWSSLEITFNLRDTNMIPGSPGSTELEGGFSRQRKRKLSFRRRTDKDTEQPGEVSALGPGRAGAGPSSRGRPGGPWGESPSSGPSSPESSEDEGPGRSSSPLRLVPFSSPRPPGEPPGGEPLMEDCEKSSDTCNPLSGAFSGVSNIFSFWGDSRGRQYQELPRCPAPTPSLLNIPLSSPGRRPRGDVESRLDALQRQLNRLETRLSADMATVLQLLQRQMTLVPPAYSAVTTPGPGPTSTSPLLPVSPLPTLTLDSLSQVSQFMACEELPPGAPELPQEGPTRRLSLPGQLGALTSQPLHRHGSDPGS

[7] = molecular target: Alpha-1A adrenergic receptor; experiment: Inhibition of alpha-1A adrenergic receptor (unknown origin)
[8] = Cytotoxicity against HEK293 cells assessed as reduction in cell viability after 6 hrs by ATP lite assay; format: cell-based; conditions: human
[9] = molecular target: T2, Toll-like receptor 8 (Homo sapiens) (UniProt Q9NR97); experiment: Agonist activity at human TLR8 expressed in HEK293 cells assessed as induction of receptor activation incubated for 6 hrs by NF-kappaB-luciferase reporter gene assay; format: cell-based
T2 sequence (whole entry): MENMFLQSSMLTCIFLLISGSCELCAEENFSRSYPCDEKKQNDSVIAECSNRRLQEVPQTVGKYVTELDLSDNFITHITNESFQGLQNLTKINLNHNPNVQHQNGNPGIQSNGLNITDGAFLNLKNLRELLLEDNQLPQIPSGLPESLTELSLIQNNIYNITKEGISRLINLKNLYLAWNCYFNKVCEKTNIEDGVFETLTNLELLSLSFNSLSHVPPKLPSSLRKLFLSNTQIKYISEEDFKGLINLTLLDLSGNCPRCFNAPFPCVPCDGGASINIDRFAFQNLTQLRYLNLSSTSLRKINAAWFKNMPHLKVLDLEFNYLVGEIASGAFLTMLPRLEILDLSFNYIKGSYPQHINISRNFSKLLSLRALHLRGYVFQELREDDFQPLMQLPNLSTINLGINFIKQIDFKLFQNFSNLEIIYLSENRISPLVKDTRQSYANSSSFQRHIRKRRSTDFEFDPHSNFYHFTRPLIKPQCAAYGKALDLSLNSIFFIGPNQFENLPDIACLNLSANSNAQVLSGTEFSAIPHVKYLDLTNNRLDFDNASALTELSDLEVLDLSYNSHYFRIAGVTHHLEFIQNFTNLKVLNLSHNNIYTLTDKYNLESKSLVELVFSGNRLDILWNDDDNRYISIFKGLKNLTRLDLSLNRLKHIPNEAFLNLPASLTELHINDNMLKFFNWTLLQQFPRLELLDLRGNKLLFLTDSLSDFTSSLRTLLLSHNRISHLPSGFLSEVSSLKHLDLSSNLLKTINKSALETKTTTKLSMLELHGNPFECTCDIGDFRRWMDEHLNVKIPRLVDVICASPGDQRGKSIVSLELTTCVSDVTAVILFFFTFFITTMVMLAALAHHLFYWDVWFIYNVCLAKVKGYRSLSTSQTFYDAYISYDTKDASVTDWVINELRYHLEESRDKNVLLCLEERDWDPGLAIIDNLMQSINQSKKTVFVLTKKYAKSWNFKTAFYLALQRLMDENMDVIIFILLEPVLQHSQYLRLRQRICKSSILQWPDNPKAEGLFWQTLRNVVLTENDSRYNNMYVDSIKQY

Cytochrome P450 2D6 = Cytochrome P450 2D6 (Homo sapiens, UniProt P10635); experiment: Inhibition of CYP2D6 (unknown origin); format: ADME
Sequence of Cytochrome P450 2D6 (P10635 whole entry): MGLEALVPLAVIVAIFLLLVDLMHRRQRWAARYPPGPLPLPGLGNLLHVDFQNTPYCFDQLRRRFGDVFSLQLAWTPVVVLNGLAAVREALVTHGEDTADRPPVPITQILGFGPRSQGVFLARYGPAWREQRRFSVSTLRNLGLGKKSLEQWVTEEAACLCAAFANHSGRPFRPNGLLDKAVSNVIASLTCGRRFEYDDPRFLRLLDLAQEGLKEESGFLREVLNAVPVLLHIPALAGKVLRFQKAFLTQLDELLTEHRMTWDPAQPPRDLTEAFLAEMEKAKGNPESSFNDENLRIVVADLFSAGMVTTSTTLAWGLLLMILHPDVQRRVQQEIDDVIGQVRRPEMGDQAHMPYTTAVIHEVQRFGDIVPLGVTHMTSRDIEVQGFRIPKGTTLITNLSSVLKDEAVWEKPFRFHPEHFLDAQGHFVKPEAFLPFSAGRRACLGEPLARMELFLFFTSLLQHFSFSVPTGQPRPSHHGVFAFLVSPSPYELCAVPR

Compound: CCC[C@@H](CCO)Nc1nc(N)nc2cc(OC)ccc12
- MEC [1]: 0.2 µM
- metabolised at 0.25 h, 1 µM [2]: 65%
- metabolised at 0.25 h, 1 µM [3]: 35%
- IC50 [4]: 1.78 µM
- MEC [5]: 0.5 µM
- IC50 (D(1A) dopamine receptor): 5.75 µM
- IC50 [6]: > 10 µM
- IC50 [7]: 2.34 µM
- CC50 at 6 h [8]: > 24 µM
- MEC [9]: 0.13 µM
- IC50 (Cytochrome P450 2D6): 0.6 µM
